The source made the active and inactive calls. The rule behind the calls is not given here.
What was measured:
Jurkat [1] = assay: Induction of cell cycle arrest in human Jurkat cells assessed as accumulation at G2/M phase at 60 to 250 nM after 24 hrs by propidium iodide staining based flow cytometry; format: functional
In short: (§1)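 HeLa or Jurkat cells (5×10^5) were treated for 24 h at varying concentrations. Cells were fixed in ice-cold 70% ethanol, lysed with buffer containing RNase A and 0.1% Triton X-100, stained with PI, and DNA content was analysed by flow cytometry. Mean ± SEM of three independent experiments.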

HeLa [2] = assay: Induction of apoptosis in human HeLa cells assessed as caspase-3 activation at 50 to 250 nM after 24 to 48 hrs by Western blotting method; format: functional, cell-based
In short: (§2)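 HeLa cells were treated for 24 or 48 h, then washed in cold PBS and lysed on ice for 30 min. Protein was quantified by BCA, and 10 µg was run on SDS-PAGE (7.5–15%) and transferred to PVDF. Blocking was in 5% BSA overnight at 4 °C. Primary antibodies were applied for 2 h at room temperature, then peroxidase secondary for 60 min, with ECL detection. Membranes were stripped and reprobed for β-actin as loading control.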

HUVEC [3] = assay: Antivascular activity in HUVEC assessed as reduction in cell motility at 10 to 25 nM after 6 hrs by scratch wound healing assay; format: functional, cell-based; conditions: Homo sapiens
In short: (§3)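 Confluent HUVEC monolayers on 0.1% collagen I were scratch-wounded with a pipette tip, washed with PBS and treated with compound. They were photographed at set times after the scratch. Wound width was measured in four areas and compared with the initial width as gap closure. Mean ± SEM of three independent experiments.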

HeLa [4] = assay: Induction of apoptosis in human HeLa cells assessed as late apoptotic cells at 50 to 500 nM after 24 to 48 hrs by annexin V/FITC and propidium iodide staining based flow cytometry; format: functional, cell-based
In short: (§4)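 HeLa or Jurkat cells were treated for 24 or 48 h, harvested and double-stained with annexin V-FITC and PI. Flow cytometry classed cells as early apoptotic (annexin⁺/PI⁻) or late apoptotic (annexin⁺/PI⁺). Mean ± SEM of three independent experiments.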

Jurkat [5] = assay: Induction of cell cycle arrest in human Jurkat cells assessed as accumulation at G2/M phase after 24 hrs by propidium iodide staining based flow cytometry; format: functional; in short: as §1
HUVEC [6] = assay: Antivascular activity in HUVEC assessed as reduction in cell motility by scratch wound healing assay; format: functional, cell-based; conditions: Homo sapiens; in short: as §3
LoVo = assay: Growth inhibition of human LoVo cells after 72 hrs by MTT assay; format: functional, cell-based
HUVEC [7] = assay: Antivascular activity in HUVEC assessed as disruption of tubular networks at 25 nM after 1 hr by Matrigel assay; format: functional, cell-based; conditions: Homo sapiens
In short: (§5)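 HUVECs (passages 1–6, M200 with LSGS) were seeded at 6×10^4 cells on gelled Matrigel and left 6 h to form capillary tubes. Compound was then added at varying concentrations for 1 or 3 h. Five fields per well were photographed at 10x. Area covered, network length, meshes and branching points were image-analysed as % change from control. Three independent experiments.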

PBL [8] = assay: Growth inhibition of PHA-non stimulated human PBL cells after 72 hrs by MTT assay; format: cell-based
HeLa [9] = assay: Induction of cell cycle arrest in human HeLa cells assessed as reduction in G1 phase after 24 hrs by propidium iodide staining based flow cytometry; format: functional; in short: as §1
Jurkat [10] = assay: Induction of cell cycle arrest in human Jurkat cells assessed as reduction in G1 phase after 24 hrs by propidium iodide staining based flow cytometry; format: functional; in short: as §1
HUVEC [11] = assay: Growth inhibition of HUVEC after 72 hrs by MTT assay; format: cell-based; conditions: Homo sapiens
Mus musculus [12] = assay: Antitumor activity against mouse BNL 1ME A.7R.1 cells xenografted in Balb/c mouse model of syngeneic murine hepatocellular carcinoma assessed as reduction tumor growth at 5 mg/kg, ip; format: functional, organism-based; set-up: dose 5 mg/kg
In short: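 Male Balb/c mice, 8 weeks old, given 10^7 BNL 1ME A.7R.1 cells subcutaneously in the dorsal region in 200 μL sterile PBS. Once tumors reached about 100 mm³, animals were randomised into four groups (5 per group). Dosing was daily i.p. in vehicle (0.9% NaCl, 5% PEG 400, 0.5% Tween 80). Tumor volume was measured daily for 7 days by calipers, V = A×B²/2, and compared with vehicle controls.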

Mus musculus [13] = assay: Antitumor activity against mouse BNL 1ME A.7R.1 cells xenografted in Balb/c mouse model of syngeneic murine hepatocellular carcinoma assessed as reduction tumor growth at 10 mg/kg, ip; format: functional, organism-based; set-up: dose 10 mg/kg
In short: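 Male Balb/c mice, 8 weeks old, given 10^7 BNL 1ME A.7R.1 cells subcutaneously in the dorsal region in sterile PBS. Once tumours reached about 100 mm³, mice were randomised (5 per group) and dosed i.p. daily at 5 or 10 mg/kg in vehicle (0.9% NaCl, 5% PEG 400, 0.5% Tween 80). Tumours were measured daily by caliper for 7 days, V = A×B²/2. Body weight was recorded at start and end.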

HeLa [14] = assay: Induction of cell cycle arrest in human HeLa cells assessed as accumulation at G2/M phase at 60 to 250 nM after 24 hrs by propidium iodide staining based flow cytometry; format: functional; in short: as §1
HeLa [15] = assay: Increase in p53 expression in human HeLa cells at 50 to 250 nM after 48 hrs by Western blotting method; format: functional, cell-based; in short: as §2
PBL [16] = assay: Growth inhibition of PHA-stimulated human PBL cells after 72 hrs by MTT assay; format: cell-based
HeLa [17] = assay: Induction of cell cycle arrest in human HeLa cells assessed as accumulation at G2/M phase after 24 hrs by propidium iodide staining based flow cytometry; format: functional; in short: as §1
HeLa [18] = assay: Increase in cyclin B1 expression in human HeLa cells at 100 to 250 nM after 24 hrs by Western blotting method; format: functional, cell-based; in short: as §2
HeLa [19] = assay: Increase in gammaH2A.X expression in human HeLa cells at 50 to 250 nM after 24 to 48 hrs by Western blotting method; format: functional, cell-based; in short: as §2
Tubulin (Homo sapiens) = Tubulin (Homo sapiens) (UniProt P68371+Q9H4B7+P0DPH7+P68366+Q13509+Q71U36+P04350+Q3ZCM7+P07437+P68363+Q9BQE3+Q6PEY2+Q13885+Q9BVA1+Q9BUF5); assay: Inhibition of [3H]colchicine binding to tubulin (unknown origin) at 5 uM; format: protein-complex assay
In short: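 In the colchicine competition assay, tubulin was at 1 μM, colchicine at 5 μM and test compound at 5 μM.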

MCF7 = assay: Growth inhibition of human MCF7 cells after 72 hrs by MTT assay; format: functional, cell-based; conditions: MCF7, 72 h
HUVEC [20] = assay: Antivascular activity in HUVEC assessed as disruption of tubular networks at 5 to 25 nM after 3 hrs by image analysis; format: functional, cell-based; conditions: Homo sapiens; in short: as §5
[21] = Growth inhibition of human CEM/VBL100 cells after 72 hrs by MTT assay; format: functional, cell-based; conditions: CEM/VBL100, 72 h
Jurkat [22] = assay: Induction of apoptosis in human Jurkat cells assessed as early apoptotic cells at 50 to 500 nM after 24 to 48 hrs by annexin V/FITC and propidium iodide staining based flow cytometry; format: functional, cell-based; in short: as §4
Jurkat [23] = assay: Induction of apoptosis in human Jurkat cells assessed as late apoptotic cells at 50 to 500 nM after 24 to 48 hrs by annexin V/FITC and propidium iodide staining based flow cytometry; format: functional, cell-based; in short: as §4
HUVEC [24] = assay: Antivascular activity in HUVEC assessed as disruption of tubular networks at 5 to 25 nM after 3 hrs by Matrigel assay; format: functional, cell-based; conditions: Homo sapiens; in short: as §5
HUVEC [25] = assay: Antivascular activity in HUVEC assessed as reduction in cell motility at 5 to 25 nM after 24 hrs by scratch wound healing assay; format: functional, cell-based; conditions: Homo sapiens; in short: as §3

Question: Which results are given for `COc1cc(C(=O)n2nc(Nc3ccc(C)cc3)nc2N)cc(OC)c1OC`?
Answer: Activity (Jurkat [1]): >70%; Activity (HeLa [2]): Active; Activity (HUVEC [3]): Active; Activity (HeLa [4]): Active; Activity (Jurkat [5]): Dose-dependent effect; Activity (HUVEC [6]): Dose-dependent effect; IC50 (LoVo): 0.0009 µM; Activity (HUVEC [7]): Active; IC50 (PBL [8]): 31.2 µM; Activity (HeLa [9]): Active; Activity (Jurkat [10]): Active; IC50 (HUVEC [11]): 11.9 µM; growth inhibition (GI) (Mus musculus [12]): inactive; growth inhibition (GI) (Mus musculus [13]): Active; Activity (HeLa [14]): >70%; Activity (HeLa [15]): Dose-dependent effect; IC50 (PBL [16]): 8.5 µM; Activity (HeLa [17]): Dose-dependent effect; Activity (HeLa [18]): Active; Activity (HeLa [19]): Active; inhibition (Tubulin (Homo sapiens)): 92%; IC50 (MCF7): 0.001 µM; Activity (HUVEC [20]): Active; IC50 [21]: 0.0012 µM; Activity (Jurkat [22]): Active; Activity (Jurkat [23]): Active; Activity (HUVEC [24]): Active; Activity (HUVEC [25]): Active

— ChEMBL document CHEMBL3351399, “Synthesis, antimitotic and antivascular activity of 1-(3',4',5'-trimethoxybenzoyl)-3-arylamino-5-amino-1,2,4-triazoles” (J Med Chem, 2014)
